Drawing on ChEMBL document CHEMBL5260806, “Hydrogen peroxide activated quinone methide precursors with enhanced DNA cross-linking capability and cytotoxicity towards cancer cells” (Eur J Med Chem, 2017), this text covers Activity, Ka and IC50 for nine molecules.

pIC50: −log10 of the molar value. Activity calls are given as the source filed them. The calls are words filed in the database; no cut-off is given here.

The nature of series [1]: Toxicity in healthy human lymphocytes assessed as reduction in cell viability at 10 uM after 24 hrs by Annexin/PI staining based fluorescence assay. The settings on record: lymphocyte. Put shortly: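 Normal donor lymphocytes (n=2) isolated from peripheral blood by Ficoll-hypaque, in RPMI with 10% autologous plasma. Exposed to 10 µM for 24 h; % viable cells by annexin/PI binding.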

In series [2] the test system is DNA. Nature of the series: Induction of [32P]-labeled 49-mer oligonucleotide duplex DNA 25 (unknown origin) interstrand cross-linking at 2 mM for 24 hrs without H2O2 by PAGE. Format: functional.
Series [3] deals with DNA. Kind of series: Potentiation of H2O2 induced [32P]-labeled 49-mer oligonucleotide duplex DNA 25 (unknown origin) interstrand cross-linking at pH 8 in phosphate buffer solution assessed as rate constant and measured for 24 hrs by PAGE analysis. Format: functional.
The next series relates to UO-31. Nature of the series: Anticancer activity against human UO-31 cells assessed inhibition of cell growth after 48 hrs by CellTiter-Glo luminescent assay. Format: functional, cell-based. Particulars: UO-31, 48 h. The method, boiled down: (§1)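 Renal lines grown in RPMI 1640 with 5% FBS and 2 mM L-glutamine, seeded into 384-well plates at 5,000–10,000 cells/well, held 2–3 h at 37 °C, 5% CO2. DMSO stocks (20 mM) serially halved ten times and added at 1:100. Cells exposed 48 h at 37 °C; CellTiter-Glo added, 10 min at room temperature, luminescence read.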

Another series concerns SN12C. Nature of the series: Anticancer activity against human SN12C cells assessed inhibition of cell growth after 48 hrs by CellTiter-Glo luminescent assay. It is filed as functional, cell-based. The method, boiled down:
as §1

The test system of the next series is 786-0. Nature of the series: Anticancer activity against human 786-0 cells assessed inhibition of cell growth after 48 hrs by CellTiter-Glo luminescent assay. It is filed as functional, cell-based. The settings on record: 786-0, 48 h. The method, boiled down:
(§2)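 Renal lines grown in RPMI 1640 with 5% FBS and 2 mM L-glutamine, plated at 5,000–10,000 cells/well in 384-well plates and held 2–3 h at 37 °C, 5% CO2. Compounds were made as 20 mM DMSO stocks, given as ten 2-fold serial dilutions diluted 1:100 into cells, and incubated 48 h. Read-out was CellTiter-Glo luminescence after 10 min at room temperature.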

Another series relates to TK-10. Kind of series: Anticancer activity against human TK-10 cells assessed inhibition of cell growth after 48 hrs by CellTiter-Glo luminescent assay. Format: functional, cell-based. The settings on record: TK-10, 48 h. Put shortly:
as §1

For another series, the system named is ACHN. Kind of series: Anticancer activity against human ACHN cells assessed inhibition of cell growth after 48 hrs by CellTiter-Glo luminescent assay. It is filed as functional, cell-based. The method, boiled down: as §2
For a further series, the system named is CAKI-1. Kind of series: Anticancer activity against human CAKI-1 cells assessed inhibition of cell growth after 48 hrs by CellTiter-Glo luminescent assay. Format: functional, cell-based. Particulars: CAKI-1, 48 h. Put shortly:
as §2

The next series concerns MDA-MB-468. Nature of the series: Anticancer activity against human MDA-MB-468 cells assessed inhibition of cell growth after 48 hrs by CellTiter-Glo luminescent assay. It is filed as functional, cell-based. Particulars: MDA-MB-468, 48 h. Put shortly: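 Cells grown in RPMI 1640 with 5% fetal bovine serum and 2 mM L-glutamine, seeded at 5,000–10,000 cells/well in 384-well plates, preincubated 2–3 h at 37°C, 5% CO2. DMSO stocks (20 mM) serially diluted 2-fold ten times, then added at 1:100. Exposure 48 h at 37°C. Viability read by CellTiter-Glo luminescence after 10 min at room temperature; IC50 derived.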

The nature of series [4]: Anticancer activity against human CLL cells assessed as reduction in cell viability incubated for 24 hrs by Annexin/PI staining based fluorescence assay. Format: functional. Put shortly: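 CLL lymphocytes were taken from patients' peripheral blood (n=3) by Ficoll-Hypaque, suspended in 10% autologous plasma in RPMI, and exposed to 1, 5, 10, 20, 50 and 100 µM. Viability was measured by annexin V/propidium iodide binding. IC50 comes from one representative patient.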

Series [5] concerns CLL cell. Nature of the series: Induction of DNA damage in chronic lymphocytic leukemia patient lymphocytes assessed as gamma-H2Ax phosphorylation at Ser139 residue at 10 uM after 24 hrs by FITC-staining based flow cytometry. Format: functional. Particulars: Homo sapiens. Put shortly: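 Patient CLL lymphocytes, Ficoll-hypaque isolated, in RPMI with 10% autologous plasma, untreated or exposed to 10 µM for 24 h. Cells washed in PBS, fixed in ice-cold 70% ethanol and held at −20 °C. Then permeabilised, stained with FITC anti-H2AX Ser139 antibody and read by flow cytometry.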

Series [6] deals with CLL cell. Nature of the series: Induction of DNA damage in chronic lymphocytic leukemia patient lymphocytes assessed as apoptosis rate at 10 uM after 24 hrs by annexin/PI staining based flow cytometry. It is filed as functional. Particulars: Homo sapiens.
The test system of series [7] is DNA. Kind of series: Induction of [32P]-labeled 49-mer oligonucleotide duplex DNA 25 (unknown origin) interstrand cross-linking at 2 mM for 48 hrs in presence of 2mM H2O2 by PAGE. Format: functional.
The next series deals with A498. Kind of series: Anticancer activity against human A498 cells assessed inhibition of cell growth after 48 hrs by CellTiter-Glo luminescent assay. Format: functional, cell-based. The settings on record: A498, 48 h. Put shortly:
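Human tumour cells kept in RPMI 1640 with 5% FBS and 2 mM L-glutamine, seeded at 5,000–10,000 cells/well and left 2–3 h at 37°C, 5% CO2. Drugs taken from 20 mM DMSO stocks, serially halved ten times in DMSO, then added at 1:100 dilution. Cells exposed for 48 h at 37°C. Viability read by CellTiter-Glo luminescence after 10 min at room temperature.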

The subject of series [8] is DNA. Nature of the series: Induction of [32P]-labeled 49-mer oligonucleotide duplex DNA 25 (unknown origin) interstrand cross-linking assessed as increase in cross linking with increase of pH from 2 to 9 at 2 mM for 24 hrs in presence of H2O2 by PAGE analysis. Format: functional.

As to `CC1(C)OB(c2c(CBr)cc(O)cc2CBr)OC1(C)C`, the Activity entry in series [1] was “Non-Toxic”; in the series with DNA [2], 0%; with DNA [7], 50%. The Ka in the series with DNA [3] was 0.000201 s⁻¹. Also, the pIC50 in the series on UO-31 was 4.71; with SN12C, 4.61; with 786-0, 4.56; in the series with TK-10, 4.45; in the series with ACHN it was 4.45; with CAKI-1 it was 4.42. Also, the negative-log IC50 (pIC50) was 4.96 in the series on MDA-MB-468 and 4.68 in series [4]. The result with CLL cell [5] and in the series with CLL cell [6] was Active.

With `N[C@@H](Cc1ccc(N(CCCl)CCCl)cc1)C(=O)O` [MELPHALAN], the pIC50 is 4.37 in the series with UO-31; 3.87 with A498; 4.15 in the series with SN12C; 4.72 with 786-0; 4.26 in the series on TK-10; 4.28 in the series on ACHN. In addition, in series [4], the pIC50 is 4.11.

On to `COc1cc(COC(C)=O)c(B2OC(C)(C)C(C)(C)O2)c(COC(C)=O)c1`, for which the Activity is 0% in the series on DNA [2] and 26% with DNA [7].

Regarding `COc1c(CBr)c(B2OC(C)(C)C(C)(C)O2)c(CBr)c(OC)c1OC`, the Activity with DNA [2] and in the series with DNA [7] was 0% in each case. Besides, the outcome in the series on DNA [8] was inactive.

With `O=C(O)CCCc1ccc(N(CCCl)CCCl)cc1` [CHLORAMBUCIL], the pIC50 is 4.39 with UO-31; 3.55 in the series with A498; 3.87 with SN12C; 4.26 with 786-0; 3.88 in the series with ACHN; 4.01 in [4].

Take `CC1(C)OB(c2c(CBr)cccc2CBr)OC1(C)C`: the results for the Activity result (in series [1]; with DNA [2]; in the series with DNA [7]) were “Non-Toxic”, 0% and 22%, respectively. Besides, in the series on DNA [3], the Ka is 8.8e-05 s⁻¹. Besides, the pIC50 is 4.60 in the series on UO-31; 4.48 with A498; 4.57 in the series on SN12C; 4.69 in the series on 786-0; 4.67 with TK-10; 4.57 in the series on ACHN. Moreover, the pIC50 in the series on MDA-MB-468 is 4.92; in [4], 4.32. Further, the result with CLL cell [5] and in the series on CLL cell [6] was Active.

Consider `CC(=O)OCc1cc(O)cc(COC(C)=O)c1B1OC(C)(C)C(C)(C)O1`, for which the Activity in the series with DNA [2] came out at 0%; with DNA [7] it was 32%.

As to `CC(=O)OCc1cccc(COC(C)=O)c1B1OC(C)(C)C(C)(C)O1`, the results for the Activity in the series on DNA [2] and in the series with DNA [7] were 0% and 20%, respectively.

For `COc1cc(OC)c(CBr)c(B2OC(C)(C)C(C)(C)O2)c1CBr`, the Activity in the series on DNA [7] was determined as 20%.
